Our source for the Motor activity, Time and IC50 values is ChEMBL document CHEMBL1136272, “Development of a presynaptic 5-HT1A antagonist” (Bioorg Med Chem Lett, 2003).

In experiment [1] the test system is Rattus norvegicus. Nature of the experiment: In vivo motor activity determined in rat at 0.1 mg/kg of ip administration. In kind it is functional. Conditions: route intraperitoneal. Put shortly: (§1)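 Rat social interaction paradigm with total motor activity counts recorded in the same session. All compounds were given ip, with a saline-treated control group. Combination arms gave a 0.1 mg/kg agent together with a second agent at 1 mg/kg, both ip. Social interaction time (s) and motor counts are reported as mean ± SEM, with significance tested against saline control.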

In experiment [2] the test system is Rattus norvegicus. As to the kind of experiment: Social interaction time determined in vivo rat at 0.1 mg/kg of ip administration. It is filed as functional. Conditions: route intraperitoneal. In outline:
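Rats dosed i.p. against a saline-treated control group. Social interaction time (s) and total motor activity (counts) were recorded in the same social-interaction session and reported as mean ± SEM, with significance tested against saline control.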

For experiment [3], the system named is Rattus norvegicus. Nature of the experiment: Social interaction time determined in vivo in rat at 0.1 + 1 mg/kg of ip administration. In kind it is functional. Conditions: route intraperitoneal. Put shortly: as §1
The test system of experiment [4] is Rattus norvegicus. As to the kind of experiment: In vivo motor activity determined in rat at 0.1 + 1 mg/kg of ip administration. Conditions: route intraperitoneal. In kind it is functional. In outline: as §1
Experiment [5] addresses T1, 5-hydroxytryptamine receptor 1A (Rattus norvegicus, UniProt P19327).
T1 sequence (P19327 whole entry): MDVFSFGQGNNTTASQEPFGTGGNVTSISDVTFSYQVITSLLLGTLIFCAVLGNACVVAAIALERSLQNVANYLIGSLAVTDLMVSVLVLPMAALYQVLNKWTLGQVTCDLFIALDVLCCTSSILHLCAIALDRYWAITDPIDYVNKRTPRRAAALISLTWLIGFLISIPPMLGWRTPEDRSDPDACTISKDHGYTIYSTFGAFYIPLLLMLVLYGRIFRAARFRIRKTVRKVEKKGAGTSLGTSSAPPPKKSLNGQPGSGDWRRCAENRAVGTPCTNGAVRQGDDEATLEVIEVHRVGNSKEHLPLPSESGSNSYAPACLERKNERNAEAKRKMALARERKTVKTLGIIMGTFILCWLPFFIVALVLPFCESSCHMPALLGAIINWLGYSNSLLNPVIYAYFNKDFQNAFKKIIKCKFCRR
As to the kind of experiment: Inhibition of the 5-hydroxytryptamine 1A receptor in rat dorsal raphe.

With `O=C1CC2(CCCC2)CC(=O)N1CCCCN1CCN(c2ncccn2)CC1` [BUSPIRONE], in experiment [1], the Motor activity is reported as 6700 Counts. The molecule further displayed a Time in experiment [2] of 125 s.

With `COc1cccc(CN2CCN(C3CCC(O)(c4ccc5c(c4)OCO5)CC3)CC2)c1.O=C1CC2(CCCC2)CC(=O)N1CCCCN1CCN(c2ncccn2)CC1` (stereo unspecified), the Time in experiment [3] turned out to be 51 s. Moreover, the Motor activity in experiment [4] is 4600 Counts. Take `COc1ccccc1CN1CCN(C2CCC(O)(c3ccc4c(c3)OCO4)CC2)CC1` (stereo unspecified): in experiment [5], it took 43 nM to reach half-maximal inhibition (IC50). In experiment [5], `COc1cccc(CN2CCN(C3CCC(O)(c4ccc5c(c4)OCO5)CC3)CC2)c1F` (stereo unspecified) had an IC50 of 19 nM. In experiment [5], `OC1(c2ccc3c(c2)OCO3)CCC(N2CCN(Cc3cccc(Cl)c3)CC2)CC1` (stereo unspecified) displayed an IC50 of 6 nM. `COc1ccc(CN2CCN(C3CCC(O)(c4ccc5c(c4)OCO5)CC3)CC2)cc1` (stereo unspecified) displayed an IC50 in experiment [5] of 380 nM. In the case of `COc1ccc(C2(O)CCC(N3CCN(Cc4ccccc4)CC3)CC2)cc1` (stereo unspecified), inhibition in experiment [5] was half-maximal at 50 nM (IC50). For the molecule `CCOc1cccc(CN2CCN(C3CCC(O)(c4ccc5c(c4)OCO5)CC3)CC2)c1` (stereo unspecified), in experiment [5], the IC50 was 6.7 nM. In experiment [5], `COc1ccc(F)c(CN2CCN(C3CCC(O)(c4ccc5c(c4)OCO5)CC3)CC2)c1` (stereo unspecified) displayed an IC50 of 0.75 nM. Same read-out and setting: the value for `OC1(c2ccc3c(c2)OCO3)CCC(N2CCN(Cc3ccc(F)c(F)c3)CC2)CC1` (stereo unspecified) was 34 nM; that for `OC1(c2ccc3c(c2)OCO3)CCC(N2CCN(Cc3cc(F)cc(F)c3)CC2)CC1` (stereo unspecified) was 21 nM.

Regarding `COc1ccc(C2(O)CCC(N3CCN(Cc4ccccc4)CC3)CC2)cc1OC` (stereo unspecified), the IC50 in experiment [5] stood at 140 nM. On the same count and under the same terms, the result for `OC1(c2ccc3c(c2)OCO3)CCC(N2CCN(Cc3c(F)cccc3F)CC2)CC1` (stereo unspecified) reads 110 nM. In experiment [5], `OC1(c2ccc3c(c2)OCO3)CCC(N2CCN(Cc3ccccc3F)CC2)CC1` (stereo unspecified) had a half-inhibitory concentration (IC50) of 10 nM. On the same count and under the same terms, the value for `OC1(c2ccc3c(c2)OCO3)CCC(N2CCN(Cc3ccccc3Cl)CC2)CC1` (stereo unspecified) was 1.9 nM; that for `OC1(c2ccc3c(c2)OCO3)CCC(N2CCN(Cc3ccccc3Br)CC2)CC1` (stereo unspecified) was 1.2 nM. Regarding `OC(CCCN1CCN(c2ncc(F)cn2)CC1)c1ccc(F)cc1` (stereo unspecified) [BMY-14802], the Motor activity in experiment [1] was 6800 Counts. Besides, the Time in experiment [2] came to 123 s.

Regarding `OC1(c2ccc3c(c2)OCO3)CCC(N2CCN(Cc3cccc(F)c3F)CC2)CC1` (stereo unspecified), inhibition in experiment [5] was half-maximal at 17 nM (IC50). For `OC1(c2ccc3c(c2)OCO3)CCC(N2CCN(Cc3ccc(F)cc3)CC2)CC1` (stereo unspecified), the midpoint of inhibition in experiment [5], the IC50, lay at 27 nM. On the same count and under the same terms, the result for `OC1(c2ccccc2)CCC(N2CCN(Cc3ccccc3)CC2)CC1` (stereo unspecified) reads 460 nM; that for `OC1(c2ccc(F)cc2)CCC(N2CCN(Cc3ccccc3)CC2)CC1` (stereo unspecified), 260 nM; that for `COc1ccccc1C1(O)CCC(N2CCN(Cc3ccccc3)CC2)CC1` (stereo unspecified), 60 nM. In experiment [5], `OC1(c2ccc3c(c2)OCO3)CCC(N2CCN(Cc3cccc(Br)c3)CC2)CC1` (stereo unspecified) came in with an IC50 of 2.8 nM. For `COc1cccc(CN2CCN(C3CCC(O)(c4ccc5c(c4)OCO5)CC3)CC2)c1.OC(CCCN1CCN(c2ncc(F)cn2)CC1)c1ccc(F)cc1` (stereo unspecified), in experiment [3], the Time was found to be 49 s. The Motor activity in experiment [4] is 5400 Counts. `COc1cccc(CN2CCN(C3CCC(O)(c4ccc5c(c4)OCO5)CC3)CC2)c1.OC1(c2ccc3c(c2)OCO3)CCC(N2CCN(Cc3ccccc3)CC2)CC1` (stereo unspecified): in experiment [3], the Time came to 53 s. The Motor activity in experiment [4] was 5100 Counts.

On to `OC1(c2ccc3c(c2)OCO3)CCC(N2CCN(Cc3cc(F)ccc3F)CC2)CC1` (stereo unspecified), for which the IC50 in experiment [5] amounted to 2.6 nM.

The molecule `OC1(c2ccc3c(c2)OCO3)CCC(N2CCN(Cc3ccccc3I)CC2)CC1` (stereo unspecified) yielded a half-maximal inhibitory concentration (IC50) in experiment [5] of 1.2 nM. `COc1cccc(C2(O)CCC(N3CCN(Cc4ccccc4)CC3)CC2)c1` (stereo unspecified) showed an IC50 in experiment [5] of 50 nM. Same read-out and setting: the result for `OC1(c2ccc3c(c2)OCO3)CCC(N2CCN(Cc3ccc(F)cc3F)CC2)CC1` (stereo unspecified) reads 57 nM; that for `OC1(c2ccc3c(c2)OCO3)CCC(N2CCN(Cc3ccc(Cl)cc3)CC2)CC1` (stereo unspecified), 79 nM.

As to `OC1(c2ccc3c(c2)OCO3)CCC(N2CCN(Cc3cccc(F)c3)CC2)CC1` (stereo unspecified), the IC50 in experiment [5] was determined as 13 nM.

For orientation: IC50 means the point on the concentration scale where inhibition reaches its midpoint. Read a high IC50 as weaker potency in that assay.
